CYP2C9 activ: increases human cytochrome P450 2C9 activity | P11712 | recombinant CYP2C9, luciferin-H conversion, luminescence; stronger effect = higher value; factor 1 = untreated enzyme, 0 = blocked | activation factor at 5 µM | 96,000 compounds, 1.4% hits | AID 1024;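 active = activation factor of 2 or more for CYP2C9 at a 5 µM dose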;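 also: 0 = sulfaphenazole-blocked wells and 1 = vehicle-only wells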
Ecoli tolC: E. coli tolC mutant growth inhibition; E. coli BW25113 tolC mutant growth, OD615; growth inhibition, % at 10 µM (by protocol); 65,000 compounds, 2.2% hits;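 active = growth inhibition at or above a cutoff equal to the mean over every tested compound plus 3 SD, cut at about 60% in these data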;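 also: growth measured after 20 h incubation at 37 °C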
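Test system: E. coli BW25113 ΔtolC::kan bacteria; incubation: 37 °C, 20 h exposure; medium: LB broth supplemented with 50 µg/mL kanamycin; read-out basis: percent growth inhibition; signal: A615 absorbance measurement; compound: 10 µM final, single dose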
CYP2C19 inh: inhibitors of human CYP2C19 | CYP2C19 Supersomes, luciferin-H EGE luminescence, 30 min | inhibition, % at 5 µM | 96,000 compounds, 21% hits | AID 778;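 active = CYP2C19 inhibition above a set limit at 5 µM in the primary screen, cut at about 50% in these data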;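 also: plate controls were negative control wells for no effect and 2.5 mM tranylcypromine positive control for full effect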
Target sequence (P33261 whole entry, looked up): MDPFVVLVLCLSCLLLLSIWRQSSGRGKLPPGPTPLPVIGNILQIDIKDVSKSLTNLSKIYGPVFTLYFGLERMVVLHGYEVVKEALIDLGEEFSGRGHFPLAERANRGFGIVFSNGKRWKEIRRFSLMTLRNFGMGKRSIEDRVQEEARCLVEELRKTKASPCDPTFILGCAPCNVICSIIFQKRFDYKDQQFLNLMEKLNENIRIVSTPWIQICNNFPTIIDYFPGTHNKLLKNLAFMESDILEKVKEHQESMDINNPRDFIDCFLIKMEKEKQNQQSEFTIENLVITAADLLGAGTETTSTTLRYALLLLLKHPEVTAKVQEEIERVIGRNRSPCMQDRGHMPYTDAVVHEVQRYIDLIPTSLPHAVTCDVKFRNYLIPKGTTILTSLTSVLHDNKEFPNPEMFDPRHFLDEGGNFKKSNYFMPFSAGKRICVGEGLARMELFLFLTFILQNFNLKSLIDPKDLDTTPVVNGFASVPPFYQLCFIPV
CYP2C9 inhib: blocks human cytochrome P450 2C9. P11712. 96,000 compounds, 20% hits. AID 777. inhibition, % at 5 µM. CYP2C9 Supersomes, luciferin-H conversion, luminescence;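 active = blocking of liver enzyme CYP2C9 beyond about 50% at 5 µM, limit read from the data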
CYP2C19 activ: cytochrome P450 2C19 (human) activation; P33261; recombinant CYP2C19, luciferin-H EGE luminescence; stronger effect = higher value; 0 = fully inhibited enzyme, 1 = untreated enzyme; activation factor at 5 µM; 96,000 tested, under 10 active; AID 1025;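 active = activation factor of at least 2 at 5 µM in the primary screen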;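 also: 0 = wells with 2.5 mM tranylcypromine and 1 = vehicle-only wells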
E coli WT exp: blocks growth of wild type E. coli BW25113; growth inhibition, % at 100 µM; 98,000 compounds, 0.15% hits; OD600 absorbance; AID 710;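 active = growth inhibition above about 50% at one test dose, limit read from the data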;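 also: growth measured after 20 h incubation at 37 °C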
Active calls of the source: *; · = no result shown. An excerpt weighted towards active compounds, which were near 29% of everything screened.

SMILES	CYP2C9 activ	Ecoli tolC	CYP2C19 inh	CYP2C9 inhib	CYP2C19 activ	E coli WT exp
Cn1ccnc1SCc1cc(=O)[nH]c2ccccc12	0.9	-11	-1	11	1	-5
O=C(CSc1nc2c(c(=O)n1-c1ccccc1)SCC2)N1CCN(c2ccccc2)CC1	0.4	10	82*	63*	0.2	-18
O=C(CSc1ncc(-c2ccc(F)cc2)[nH]1)N1CCCCC1	1.1	-11	84*	-12	0.2	6
CCCCOP(=O)(c1ccc(N(C)C)cc1)C(O)c1ccncc1 (stereo unspecified)	0.3	-10	80*	74*	0.2	1
O=C(Nc1ccc(Cl)cc1C(=O)NCCN1CCOCC1)c1ccco1	0.3	1	36	68*	0.6	0
c1ccc(-c2ccccc2-c2nc(-c3ccncc3)no2)cc1	0.3	24	91*	74*	0.1	9
Cc1ccc(S(=O)(=O)N(C)Cc2nc(-c3ccccn3)no2)cc1	1	-11	-7	-1	1.1	1
C#CC[N+](C)(C)C(C#Cc1ccccc1)CC=C (stereo unspecified)	1	·	-8	3	1.1	0
CCOC(=O)c1ccc2ncc(C(=O)OCC)c(NCCCN3CCOCC3)c2c1	0.1	16	83*	88*	0.2	7
CC(NC(=O)c1cccs1)c1ccc2c(c1)OCO2 (stereo unspecified)	0.2	4	92*	76*	0.1	8
CC1(C)NC(=O)N(CCOCCOc2c(Cl)cc(Cl)cc2Cl)C1=O	0.6	·	56*	40	0.4	-5
Clc1ccc(C2CC(c3ccco3)n3ncnc3N2)cc1Cl (stereo unspecified)	·	37	·	·	·	·
CCC(CC)C(=O)Nc1cccc(C(=O)NCc2ccco2)c1	0.7	4	23	33	0.8	7
CCC(OC(=O)C1=Cc2ccccc2OC1)C(=O)NC1CCCC1 (stereo unspecified)	0.6	·	25	38	0.7	-1
CCOC(=O)c1cnn(-c2nc(-c3ccccc3)cs2)c1C(F)(F)F	0.1	·	43	88*	0.6	-3
O=C(c1ccco1)N1CCN(C(=O)c2cccs2)CC1	0.8	·	52*	21	0.5	5
CC(Nc1cccc2ccccc12)C(=O)N/N=C/c1ccccn1 (stereo unspecified)	1.1	·	86*	-14	0.1	6
c1ccc2c(c1)oc1c(Nc3ccc4c(c3)OCO4)ncnc12	0.6	-6	54*	45	0.5	3
CCOC(=O)c1c(C)n(C)c2ccc(OCC(O)Cn3nc(C)cc3C)cc12 (stereo unspecified)	0.3	16	78*	74*	0.2	-8
O=C(CCc1nc2ccccc2[nH]1)Nc1ccc2c(c1)OCO2	0.6	17	34	37	0.7	-2
Cc1oc(-c2ccc(Cl)cc2)nc1CSCC(=O)NCCCN1CCOCC1	0.9	-4	12	12	0.9	-6
CS(=O)(=O)N(CCc1ccccc1)CC(N)=O	1	-9	6	3	0.9	4
CCNC(=O)[C@@H]1CCCN1C(=O)[C@H](CCCN=C(N)N)NC(=O)[C@H](CC(C)C)NC(=O)[C@@H](CC(C)C)NC(=O)[C@H](Cc1ccc(O)cc1)NC(=O)[C@H](CO)NC(=O)[C@H](Cc1c[nH]c2ccccc12)NC(=O)[C@H](Cc1cnc[nH]1)NC(=O)[C@@H]1CCC(=O)N1	·	-2	·	·	·	·
CCC(c1nnnn1CCc1ccccc1)N(Cc1ccco1)Cc1cc2c(C)ccc(C)c2[nH]c1=O (stereo unspecified)	0.1	·	93*	94*	0.1	-19
Cc1nc2cc(S(=O)(=O)N(C)C)ccc2n1-c1ccccc1	0.7	11	81*	25	0.2	·
SMILES	CYP2C9 activ	Ecoli tolC	CYP2C19 inh	CYP2C9 inhib	CYP2C19 activ	E coli WT exp
CN(c1ccccc1)S(=O)(=O)c1ccc(C(=O)Nc2nnc(-c3ccc(F)cc3)o2)cc1	0.7	100*	5	34	1	-8
O=C(c1c(O)c2ccccc2oc1=O)C1CCC1	0.7	12	-7	28	1.1	20
O=C(CSc1nc(-c2ccccc2)cc(=O)[nH]1)NCc1ccc2c(c1)OCO2	0	16	-5	96*	1	-1
O=C1c2ccccc2C(=O)N1CCSc1ccccc1	0.8	·	52*	22	0.5	-2
COc1cccc(N2CC34C=CC(O3)C(C(=O)O)C4C2=O)c1 (stereo unspecified)	0.9	-26	-16	10	1.2	6
CNC(=O)NC(=O)CSc1ccc(NC(C)=O)cc1	1	-15	2	0	1	2
CCN(CC)C(=O)CSc1nnc([C@H](Cc2c[nH]c3ccccc23)NC(=O)OC(C)(C)C)o1	0.4	26	53*	62*	0.5	1
O=C(O)c1ccc(NS(=O)(=O)c2ccc(Cl)c(Cl)c2)cc1O	0.8	9	-4	24	1	-3
COc1cc(C2N(c3ccc(F)cc3)C(=O)C3CCCN32)cc(OC)c1OC (stereo unspecified)	0.9	-7	18	11	0.8	-8

Screens as filed in PubChem BioAssay.
